PMC10362274 (iScience, 2023)

Key:
[1] = tested on: Tyr369-377-specific CD8^+ T cell clones; test: IFNγ secretion assay; type: cell-based, human; settings: 1/1 ratio with pulsed T2 cells, 24 h co-culture, ELISA, duplicates
How it was run: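 Tyrosinase-specific CD8+ T cell clones came from HLA-A2 tetramer sorting and limiting dilution. They were grown in RPMI with 8% pooled human serum and 150 IU/ml IL-2 at 37°C, 5% CO2. Clones were co-cultured 1:1 for 24 h with T2 cells pulsed with serial dilutions of native or oxidized peptide, in duplicate. IFNγ was measured by ELISA against an exponential standard curve.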

[2] = tested on: Tyr369-377-specific CD8^+ T cell clones; test: Standard 4-h 51Chromium release assay, peptide-pulsed T2 cells; type: cell-based, human; settings: EC50 = peptide concentration giving 50% maximal killing; across YMD-specific CD8^+ T cell clones
[3] = tested on: MAGE-A10-specific CD8^+ T cell clones; test: as above; type: cell-based, human; settings: n = 3 MAGE-A10-specific CD8^+ T cells; no titration of the antigenic peptides
HLA-A∗02:01 = HLA-A∗02:01 (Homo sapiens, UniProt P04439, D140Y/D185E/D98H/E176V/E277Q/G131W/G231S/I119V/I121R/I166T/I218V/L300P/L318F/N151K/N90K/P208A/P217A/Q86G/Q94H/R138H/R169H/T345S); settings: refolded complex, ELISA
[4] = HPLC oxidation profiling of the YMD peptide using hydrogen peroxide; type: physicochemical
How it was run: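 Synthetic test peptide (~155 μM in LC-MS water) oxidized with varying hydrogen peroxide levels for 30 min at 4°C. For time courses, similar peptide level in 0.1% formic acid/2% acetonitrile with hydrogen peroxide in excess (120 mM), treated as constant for pseudo-first-order fitting. Forms resolved by RP-HPLC, fractions verified by offline MS/MS; triplicate points.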

Substance	IFNγ released compared with native [1]	EC50 compared with the native peptide [2]	other results
M2SO: Met2 sulfoxide of the YMD peptide	no significant differences	–	–
M6SO: Met6 sulfoxide of the YMD peptide	released more IFNγ	significant lower values	–
MAGE-A10_OX: oxidized form of MAGE-A10 254-262 peptide (GLYDGMEHL; not fully specified; oxidized Met (the underlined M of GLYDGMEHL; sulfoxide or sulfone not stated))	–	–	EC50 compared with the native peptide [3]: slightly increased
YM2SODGTM6SOSQV [M2SOM6SO]	released more IFNγ	significant lower values	stability of the HLA-A∗02:01-peptide complex at t0 compared with HLA-A∗02:01-N (HLA-A∗02:01): more stable at t0
YMDGTMSQV [N]	–	–	time for 50% of the peptide to oxidize ([4]; 120 mM hydrogen peroxide, 4°C, pseudo-first-order kinetics, RP-HPLC UV 275 nm): ~20 min; fraction of the total found as complete oxidized to sulfone forms ([4]; 3 M hydrogen peroxide, after 10 days, RP-HPLC peak quantification): ~66%; transformation of the peptide to sulfoxide forms ([4]; hydrogen peroxide 600 mM or higher, 30 min, 4°C, RP-HPLC UV 275 nm): almost complete transformation
